Source: ChEMBL document CHEMBL1149195, “N,N-dialkyl-2-phenylindol-3-ylglyoxylamides. A new class of potent and selective ligands at the peripheral benzodiazepine receptor” (J Med Chem, 2004)

Columns and labels:
[1] = biological target: GABA-A receptor; anion channel (Rattus norvegicus) (UniProt O09028+P15431+P18506+P18508+P19969+P20236+P23574+P23576+P28471+P28473+P30191+P62813+P63079+P63138+Q91ZM7+Q9ES14); assay: Percent inhibition of rat benzodiazepine receptor assayed using [3H]-flumazenil radioligand at 10 um concentration; format: protein-complex assay
Outline: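 Displacement of [3H]flumazenil specific binding in rat brain membranes by test compound at fixed 10 µM; percent inhibition as mean ± SEM of five determinations.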

[2] = biological target: T1, Cholesterol side-chain cleavage enzyme, mitochondrial (Rattus norvegicus, UniProt P14137); assay: Stimulation of pregnenolone formation from rat C6 glioma cells; format: functional, cell-based; set-up: concentration or dose not given beside the values
T1 sequence (P14137 whole entry): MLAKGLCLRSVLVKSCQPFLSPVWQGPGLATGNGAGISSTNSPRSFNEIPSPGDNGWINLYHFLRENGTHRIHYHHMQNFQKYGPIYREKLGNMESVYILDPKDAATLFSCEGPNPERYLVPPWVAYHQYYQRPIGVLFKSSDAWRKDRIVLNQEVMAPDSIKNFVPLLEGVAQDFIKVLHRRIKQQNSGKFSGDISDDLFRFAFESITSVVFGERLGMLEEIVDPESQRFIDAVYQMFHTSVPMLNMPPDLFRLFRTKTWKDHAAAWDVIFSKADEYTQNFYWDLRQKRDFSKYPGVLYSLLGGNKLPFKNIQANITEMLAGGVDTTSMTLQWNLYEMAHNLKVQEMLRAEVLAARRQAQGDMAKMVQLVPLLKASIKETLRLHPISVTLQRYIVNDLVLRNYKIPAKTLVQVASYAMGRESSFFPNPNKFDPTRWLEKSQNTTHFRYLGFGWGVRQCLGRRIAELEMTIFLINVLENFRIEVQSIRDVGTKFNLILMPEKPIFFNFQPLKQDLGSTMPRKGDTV
Outline: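 Rat C6 glioma cells exposed to compound for 2 h at 37 °C; pregnenolone measured by radioimmunoassay and expressed as % increase over control; mean ± SEM of at least three determinations.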

Translocator protein = Translocator protein (Rattus norvegicus, UniProt P16257); assay: Binding affinity to peripheral benzodiazepine receptors using [3H]-PK11195 radioligand in rat kidney mitochondrial membrane; format: cell membranes
Sequence of Translocator protein (P16257 whole entry, looked up): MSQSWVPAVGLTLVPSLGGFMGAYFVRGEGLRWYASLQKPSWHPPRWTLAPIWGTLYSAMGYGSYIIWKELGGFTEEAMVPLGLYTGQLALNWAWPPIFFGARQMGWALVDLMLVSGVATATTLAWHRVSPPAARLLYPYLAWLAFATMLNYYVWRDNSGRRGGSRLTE

Compound	inhibition [1]	Activity [2]	Ki (Translocator protein)
CCCN(CCC)C(=O)C(=O)c1c(-c2ccc(C)cc2)[nH]c2ccccc12	7%	148%	–
CCCCN(CCCC)C(=O)C(=O)c1c(-c2ccc(F)cc2)[nH]c2ccccc12	0%	26%	–
CCCNC(=O)C(=O)c1c(-c2ccccc2)[nH]c2ccccc12	–	–	815 nM
CCCCN(CCCC)C(=O)C(=O)c1c(-c2ccc(Cl)cc2)[nH]c2ccccc12	0%	55%	1 nM
CCCCCCN(CCCCCC)C(=O)C(=O)c1c(-c2ccccc2)[nH]c2ccc(Cl)cc12	3%	31%	58.4 nM
CCCN(CCC)C(=O)C(=O)c1c(-c2ccccc2)[nH]c2ccccc12	16%	8%	–
CCCN(CCC)C(=O)C(=O)c1c(-c2ccccc2)[nH]c2ccc(Cl)cc12	10%	10%	2.8 nM
CCCCCCN(CCCCCC)C(=O)C(=O)c1c(-c2ccc(Cl)cc2)[nH]c2ccccc12	4%	109%	0.55 nM
CCCCCCN(CCCCCC)C(=O)C(=O)c1c(-c2ccc(F)cc2)[nH]c2ccccc12	0%	62%	0.37 nM
CCCN(CCC)C(=O)Cc1c(-c2ccc(Cl)cc2)nc2ccc(Cl)cn12 [ALPIDEM]	28%	–	7 nM
CCCCN(CCCC)C(=O)C(=O)c1c(-c2ccc(C)cc2)[nH]c2ccccc12	11%	58%	3.8 nM
CCCN(CCC)C(=O)C(=O)c1c(-c2ccc(Cl)cc2)[nH]c2ccccc12	14%	40%	4.65 nM
CCCCCN(CCCCC)C(=O)C(=O)c1c(-c2ccccc2)[nH]c2ccccc12	3%	35%	16 nM
CCCCCCN(CCCCCC)C(=O)C(=O)c1c(-c2ccccc2)[nH]c2ccccc12	10%	30%	–
CCCCNC(=O)C(=O)c1c(-c2ccccc2)[nH]c2ccccc12	12%	–	1170 nM
O=C(C(=O)N1CCCC1)c1c(-c2ccccc2)[nH]c2ccccc12	4%	–	2400 nM
CC(C)N(C(=O)C(=O)c1c(-c2ccccc2)[nH]c2ccccc12)C(C)C	4%	–	103 nM
CCCCN(CCCC)C(=O)C(=O)c1c(-c2ccccc2)[nH]c2ccccc12	3%	23%	7.5 nM
CCN(CC)C(=O)C(=O)c1c(-c2ccccc2)[nH]c2ccccc12	6%	–	43 nM
O=C(C(=O)N1CCCCCC1)c1c(-c2ccccc2)[nH]c2ccccc12	5%	–	33 nM
CCCCN(CCCC)C(=O)C(=O)c1c(-c2ccc(Cl)cc2)[nH]c2ccc(Cl)cc12	0%	147%	1.9 nM
CCCCCCN(CCCCCC)C(=O)C(=O)c1c(-c2ccc(C)cc2)[nH]c2ccccc12	6%	77%	1.6 nM
CCCN(CCC)C(=O)C(=O)c1c(-c2ccc(Cl)cc2)[nH]c2ccc(Cl)cc12	5%	49%	0.62 nM
O=C(C(=O)N1CCCCC1)c1c(-c2ccccc2)[nH]c2ccccc12	3%	–	665 nM
CCCCCCN(CCCCCC)C(=O)C(=O)c1c(-c2ccc(Cl)cc2)[nH]c2ccc(Cl)cc12	3%	166%	5.8 nM
CCC(C)N(C(=O)C(=O)c1c(-c2ccccc2)[nH]c2ccccc12)C(C)CC (stereo unspecified)	5%	10%	17 nM
CCCN(CCC)C(=O)C(=O)c1c(-c2ccc(F)cc2)[nH]c2ccccc12	4%	20%	4.28 nM
CCCCN(CCCC)C(=O)C(=O)c1c(-c2ccccc2)[nH]c2ccc(Cl)cc12	13%	5%	4.91 nM
